Here are results for three compounds from article PMC6175093 (Journal of Clinical Pharmacology, 2018).

Series [1] is classed as in vivo, human. To be noted: metabolite; for t½: mean (SD); for Tmax: median (minimum, maximum). The essentials: (§1)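 Randomized two-sequence crossover in healthy adults, ≥10-day washout. Single oral 4-mg rosiglitazone was given alone on day 1, or on day 3 of the test compound regimen (1250 mg loading dose on day 1, then 750 mg once daily for 7 more days), after a 10-h fast. K2EDTA blood was drawn predose to 120 h and plasma stored at ~−70°C. LC-MS/MS, LLOQ 0.500 ng/mL. GMR (90%CI) came from a linear mixed effect model.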

The format of series [2] is in vivo, human. The settings on record: for AUC / AUC_%Extrap_obs: geometric mean (CV%). The essentials: as §1
The nature of series [3]: Safety and tolerability in phase 1 study. Type of series: in vivo, human. The essentials: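 Healthy adults in a two-period crossover: single oral 4-mg rosiglitazone alone, and the test compound (1250 mg on day 1, 750 mg daily for 7 days) with rosiglitazone on day 3. Dosing was fasted. Adverse events were recorded from informed consent until 14 days after the last dose and graded by intensity.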

For series [4] the following is noted: phase 1 drug‐drug interaction study; cited from earlier work.
Series [5] in a line: Phase 1 study: plasma PK of SCY‐078 after loading dose and repeat daily doses. Type of series: in vivo, human. The essentials: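 Healthy adults fasted 10 h, then took the oral test compound: 1250-mg loading dose on day 1, then 750 mg once daily for 7 more days. Blood was drawn predose and 0.5–24 h on day 1, predose and 0.5–16 h on day 3, and as troughs before dosing on days 4–8. K2EDTA plasma was centrifuged at 2000 g and stored at ~−70°C. Validated LC-MS/MS, LLOQ 5.00 ng/mL.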

The next series relates to Candida species. The settings on record: in vivo murine models for invasive fungal infections with Candida species; cited from earlier work.
For series [6], the system named is Candida and Aspergillus species clinical isolates. To be noted: cited from earlier work.
The conditions of series [7]: cited from earlier work.
In series [8] the test system is CYP2C8. The experiment in a line: In vitro CYP2C8 inhibition. Type of series: in vitro ADME.
The test system of the next series is other CYP isoforms. The settings on record: ref Wring SA, Park SM, unpublished data on file; cited from earlier work.
Series [9] concerns CYP2C8. To be noted: inhibition of CYP2C8‐mediated N‐desethyl‐amodiaquine activity; ref Wring SA, Park SM, unpublished data on file; cited from earlier work.
[10] abbreviates: rosiglitazone 4 mg + SCY‐078 750 mg, day 3, n = 17, geometric mean (CV%).
Where [11] appears, read: rosiglitazone 4 mg + SCY‐078 750 mg, day 3, n = 17.
Setting [12] is: rosiglitazone 4 mg alone, day 1, n = 17, geometric mean (CV%).
[13] abbreviates: rosiglitazone 4 mg alone, day 1, n = 17.
Setting [14] is: both, human, plasma, oral, 4 mg.
The mark [15] stands for this setting: all treatments pooled, 24 subjects.
Where [16] appears, read: both, human, plasma, po, 1250 mg.

SMILES strings stand for the structures. Like-named read-outs stand apart in the source and are kept apart here.

Take `O=C1NC(=O)C(Cc2ccc(OCCNc3ccccn3)cc2)S1` (stereo not shown) [N‐Desmethylrosiglitazone, N‐desmethylrosiglitazone]: in series [1] (0 to infinity, rosiglitazone 4 mg + SCY‐078 750 mg, day 3, n = 17, geometric mean (CV%)), the AUC is given as 2260 (15.5) μg·hr/mL. For the same compound, in series [1] (geometric mean ratio (90%CI)), the “AUC0‐24h GMR rosiglitazone + SCY‐078 vs rosiglitazone alone” value is reported as 0.97 (0.89‐1.06), the “AUC0‐last GMR rosiglitazone + SCY‐078 vs rosiglitazone alone” value is listed as 1.03 (0.95‐1.12), the “AUC GMR rosiglitazone + SCY‐078 vs rosiglitazone alone” value was 1.03 (0.95‐1.12) and the “Cmax GMR rosiglitazone + SCY‐078 vs rosiglitazone alone” value is given as 0.97 (0.88‐1.07). For the same compound, in [1] (setting [10]), the AUC0‐24h was determined as 1.31 µg·h/mL, the AUC0‐last stood at 2.24 µg·h/mL, the AUC_%Extrap_obs is recorded as 0.90 (45.6) % and the Cmax is 70.4 (16.4) ng/mL. In addition, in series [1] (setting [11]), the t½ is listed as 15.2 (2.3) h and the Tmax is reported as 8.0 (6.0, 16.0) h. Besides, in [1] (setting [12]), the AUC0‐24h amounted to 1.34 µg·h/mL, the AUC0‐last was 2.17 µg·h/mL, the AUC_%Extrap_obs is given as 0.91 (52.4) % and the Cmax was 72.8 (17.6) ng/mL. In [1] (setting [13]), the t½ is on record as 14.5 (2.4) h and the Tmax is 6.0 (4.0, 12.0) h.
With `CN(CCOc1ccc(CC2SC(=O)NC2=O)cc1)c1ccccn1` (stereo not shown) [Rosiglitazone, rosiglitazone], in series [2] (setting [14]), the Cmax was determined as 295 ng/mL, the Tmax stood at 0.5 h and the half-life is 3.7 h. The AUC in [2] (both, human, plasma, oral, AUC0‐24h, rosiglitazone 4 mg + SCY‐078 750 mg, day 3, n = 17) was 1420 µg·h/mL. Moreover, the AUC in series [2] (both, human, plasma, oral, AUC0‐last, rosiglitazone 4 mg + SCY‐078 750 mg, day 3, n = 17) is 1440 µg·h/mL. In series [2] (geometric mean ratio (90%CI)), the “AUC0‐24h GMR rosiglitazone + SCY‐078 vs rosiglitazone alone” value is reported as 0.98 (0.89‐1.08), the “AUC0‐last GMR rosiglitazone + SCY‐078 vs rosiglitazone alone” value is 0.99 (0.90‐1.10), the “AUC GMR rosiglitazone + SCY‐078 vs rosiglitazone alone” value is 0.99 (0.90‐1.10) and the “Cmax GMR rosiglitazone + SCY‐078 vs rosiglitazone alone” value is reported as 0.80 (0.70‐0.90). Also, in series [2] (setting [11]), the AUC_%Extrap_obs is listed as 0.71 (62.2) %. The AUC_%Extrap_obs in series [2] (setting [13]) is 0.58 (74.3) %. For the same compound, the “treatment‐emergent AE: diarrhea” value in series [3] (all treatments pooled (rosiglitazone alone and with SCY‐078), 24 subjects) is on record as 58.3%. In series [3] (setting [15]), the “serious AEs and deaths” value is reported as “no serious AEs”; the “treatment‐emergent AE: abdominal pain” value came out at 41.7%; the “treatment‐emergent AE: contact dermatitis” value is listed as 8.3%; the “treatment‐emergent AE: dizziness” value came out at 8.3%. Moreover, in series [3] (setting [15]), the “treatment‐emergent AE: headache” value is 16.7%, the “treatment‐emergent AE: menstruation irregularity” value worked out at 12.5%, the “treatment‐emergent AE: nausea” value is 41.7% and the “treatment‐emergent AE: somnolence” value turned out to be 8.3%. Moreover, the “treatment‐emergent AE: vomiting” value in series [3] (setting [15]) was found to be 25%. Moreover, the tolerability result in [3] (rosiglitazone in the presence and absence of repeat doses of SCY‐078, healthy subjects) is given as “generally well tolerated”.
In the case of `CC(C)[C@@H](C)[C@@]1(C)CC[C@]2(C)[C@H]3CC[C@@H]4[C@@]5(COC[C@@]4(C)[C@@H](OC[C@](C)(N)C(C)(C)C)[C@H](n4ncnc4-c4ccncc4)C5)C3=CC[C@@]2(C)[C@@H]1C(=O)O` [SCY‐078], in series [4], the interaction with tacrolimus result is recorded as “no clinically relevant interaction”. The Tmax in series [5] (both, human, plasma, oral) stood at 6 h. Also, in series [5] (setting [16]), the AUC was found to be 11.6 µg·h/mL, the Tmax was 6 h and the concentration at 24 h worked out at 294 ng/mL. This compound also gave a Cmax in series [5] (both, human, plasma, po, 1250 mg, Cmax, day 1, oral 1250‐mg loading dose, fasted, geometric mean (CV%)) of 783 ng/mL. Moreover, the “maximum concentration in plasma” value in series [5] (day 3, once‐daily oral regimen, molar equivalent of ∼0.93 μg/mL) stood at 1.28 µM. Further, in series [5] (following the loading dose and repeated daily doses), the absorption entry was “well absorbed”. Further, in the series on Candida species, the efficacy target exposure is reported as 11.2 μg·h^2/mL. Besides, the “in vitro activity against Candida and Aspergillus species clinical isolates” value in [6] was “potent in vitro activity”. Also, the “activity against azole‐resistant, most echinocandin‐resistant, and multidrug‐resistant strains of Candida species” value in series [6] (in vitro) is “retained activity”. The “binding to plasma proteins” value in [7] is 99.7%. Besides, the “unbound concentration in plasma as % of the CYP2C8 IC50” value in the series with CYP2C8 [8] (day 3 Cmax, based on 99.7% binding to plasma proteins) is on record as ~3%. Further, the “plasma Cmax exceeds the in vitro CYP2C8 IC50” value with CYP2C8 [8] (day 3 total Cmax vs IC50) is “approximately 4 fold”. In the series with other CYP isoforms, the “IC50 values for other CYP isoforms, fold higher than CYP2C8” value is on record as > 5 fold. Besides, the IC50 in the series on CYP2C8 [9] was ~300 nM.

Usually half-life stands for the time needed for the level to fall by half in the phase considered. Read a low half-life as fast loss. Broadly, the IC50 is the concentration at which inhibition is half-maximal.
